From ChEMBL document CHEMBL2034932, “2-Anilino-4-(benzimidazol-2-yl)pyrimidines--a multikinase inhibitor scaffold with antiproliferative activity toward cancer cell lines” (Eur J Med Chem, 2012)
Activity calls are given as the source filed them. The calls are words filed in the database; no cut-off is given here.

Experiments:
[1] = biological target: T1, RAC-alpha serine/threonine-protein kinase (Homo sapiens, UniProt P31749); assay: Inhibition of recombinant AKT1 using GSK3 as substrate assessed as inhibition of [33P]Phosphate incorporation into substrate after 80 mins by scintillation counting
T1 sequence (P31749 whole entry): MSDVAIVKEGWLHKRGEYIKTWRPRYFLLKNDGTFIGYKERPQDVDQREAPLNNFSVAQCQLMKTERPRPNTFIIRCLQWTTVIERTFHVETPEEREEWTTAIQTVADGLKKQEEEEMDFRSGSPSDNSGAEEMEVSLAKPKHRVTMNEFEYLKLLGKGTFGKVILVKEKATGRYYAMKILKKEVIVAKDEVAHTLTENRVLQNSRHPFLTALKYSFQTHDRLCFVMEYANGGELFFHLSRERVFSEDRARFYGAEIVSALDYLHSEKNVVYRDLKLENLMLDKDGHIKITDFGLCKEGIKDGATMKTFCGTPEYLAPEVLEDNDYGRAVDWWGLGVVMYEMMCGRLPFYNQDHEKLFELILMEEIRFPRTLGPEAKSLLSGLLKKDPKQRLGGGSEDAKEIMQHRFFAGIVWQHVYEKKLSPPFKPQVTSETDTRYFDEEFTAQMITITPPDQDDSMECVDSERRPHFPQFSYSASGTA
How it was run: (§1)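 Recombinant AKT1 was assayed radiometrically with [33P]-ATP (about 5×10^5 cpm/well) and GSK3(14-27) substrate at 2000 ng/50 µL. Buffer was 60 mM HEPES-NaOH pH 7.5 with 3 mM MgCl2 and 3 mM MnCl2, and compound was added in 10% DMSO. After 80 min at 30 °C the reaction was stopped with 2% phosphoric acid, washed with 0.9% NaCl and 33P incorporation counted by scintillation.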

[2] = biological target: T2, Aurora kinase B (Homo sapiens, UniProt Q96GD4); assay: Inhibition of recombinant Aurora B using tetra(LRRWSLG) as substrate assessed as inhibition of [33P]Phosphate incorporation into substrate after 80 mins by scintillation counting
T2 sequence (Q96GD4 whole entry): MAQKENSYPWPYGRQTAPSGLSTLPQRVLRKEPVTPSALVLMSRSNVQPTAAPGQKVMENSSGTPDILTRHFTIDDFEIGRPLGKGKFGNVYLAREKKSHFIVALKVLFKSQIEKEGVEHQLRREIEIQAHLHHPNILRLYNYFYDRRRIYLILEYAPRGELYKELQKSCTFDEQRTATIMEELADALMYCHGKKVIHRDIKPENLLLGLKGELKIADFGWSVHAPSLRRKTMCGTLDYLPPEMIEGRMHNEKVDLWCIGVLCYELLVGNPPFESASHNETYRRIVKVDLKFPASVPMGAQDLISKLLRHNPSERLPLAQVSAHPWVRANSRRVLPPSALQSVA

[3] = biological target: T3, Focal adhesion kinase 1 (Homo sapiens, UniProt Q05397); assay: Inhibition of recombinant FAK using poly(Glu,Tyr)4 as substrate assessed as inhibition of [33P]Phosphate incorporation into substrate after 80 mins by scintillation counting
Target sequence in this assay (Q05397 whole entry): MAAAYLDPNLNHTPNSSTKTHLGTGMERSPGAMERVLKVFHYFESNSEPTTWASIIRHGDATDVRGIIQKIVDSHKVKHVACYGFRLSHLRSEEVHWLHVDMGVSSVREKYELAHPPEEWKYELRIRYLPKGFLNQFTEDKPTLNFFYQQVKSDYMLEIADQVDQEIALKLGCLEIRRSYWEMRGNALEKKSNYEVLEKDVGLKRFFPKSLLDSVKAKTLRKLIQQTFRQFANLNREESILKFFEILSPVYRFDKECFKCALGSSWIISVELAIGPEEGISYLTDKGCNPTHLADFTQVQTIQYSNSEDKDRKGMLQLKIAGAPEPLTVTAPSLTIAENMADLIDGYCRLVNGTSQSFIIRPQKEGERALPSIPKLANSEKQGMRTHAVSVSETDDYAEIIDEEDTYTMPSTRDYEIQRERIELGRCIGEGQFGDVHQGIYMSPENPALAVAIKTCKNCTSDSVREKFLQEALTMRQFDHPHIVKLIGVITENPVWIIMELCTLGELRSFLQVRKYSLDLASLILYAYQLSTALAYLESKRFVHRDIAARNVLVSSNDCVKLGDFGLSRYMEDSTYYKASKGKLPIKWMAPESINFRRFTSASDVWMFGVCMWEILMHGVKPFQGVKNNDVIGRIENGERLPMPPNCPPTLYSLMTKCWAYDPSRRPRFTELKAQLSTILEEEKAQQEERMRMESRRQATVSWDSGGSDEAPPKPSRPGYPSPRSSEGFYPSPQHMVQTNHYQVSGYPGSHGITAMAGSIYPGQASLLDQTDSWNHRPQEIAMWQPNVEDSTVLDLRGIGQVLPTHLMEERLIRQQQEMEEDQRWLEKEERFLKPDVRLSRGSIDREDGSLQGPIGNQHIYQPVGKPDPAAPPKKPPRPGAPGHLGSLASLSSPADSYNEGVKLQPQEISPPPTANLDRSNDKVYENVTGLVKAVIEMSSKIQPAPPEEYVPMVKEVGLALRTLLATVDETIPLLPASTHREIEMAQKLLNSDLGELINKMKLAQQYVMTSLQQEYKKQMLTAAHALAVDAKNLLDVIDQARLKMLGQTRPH

[4] = biological target: T4, Vascular endothelial growth factor receptor 2 (Homo sapiens, UniProt P35968); assay: Inhibition of recombinant VEGFR2 using poly(Glu,Tyr)4 as substrate assessed as inhibition of [33P]Phosphate incorporation into substrate after 80 mins by scintillation counting
[5] = biological target: T5, Serine/threonine-protein kinase PLK1 (Homo sapiens, UniProt P53350); assay: Inhibition of recombinant PLK1 using RBERCHKtide as substrate assessed as inhibition of [33P]Phosphate incorporation into substrate after 80 mins by scintillation counting
How it was run: (§2)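 PLK1 (recombinant) was phosphorylating RBER-CHKtide at 2000 ng/50 µL with [33P]-ATP (about 5×10^5 cpm/well). Buffer was 60 mM HEPES-NaOH pH 7.5 with 3 mM MgCl2 and 3 mM MnCl2. After 80 min at 30 °C, 2% phosphoric acid stopped the reaction and wells were washed with saline. Incorporated 33P was counted, with residual activity relative to enzyme-free and inhibitor-free controls.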

[6] = biological target: T1, RAC-alpha serine/threonine-protein kinase; assay: Inhibition of recombinant AKT1 using GSK3 as substrate assessed as inhibition of [33P]Phosphate incorporation into substrate at <10 uM after 80 mins by scintillation counting
How it was run: as §1, with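 “scintillation. Residual activity was set against no-enzyme and no-inhibitor controls.” for “scintillation.”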

[7] = biological target: T2, Aurora kinase B; assay: Inhibition of recombinant Aurora B using tetra(LRRWSLG) as substrate assessed as inhibition of [33P]Phosphate incorporation into substrate at <10 uM after 80 mins by scintillation counting
How it was run: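 Recombinant Aurora B was assayed with [33P]-ATP (about 5×10^5 cpm/well) and tetra(LRRWSLG) substrate at 500 ng/50 µL. Buffer was 60 mM HEPES-NaOH pH 7.5 with 3 mM MgCl2 and 3 mM MnCl2. Incubation ran 80 min at 30 °C and was stopped with 2% phosphoric acid, then washed with saline. Bound 33P was counted by scintillation, with activity normalised to no-enzyme (0%) and no-inhibitor (100%) controls.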

[8] = biological target: T3, Focal adhesion kinase 1; assay: Inhibition of recombinant FAK using poly(Glu,Tyr)4 as substrate assessed as inhibition of [33P]Phosphate incorporation into substrate at <10 uM after 80 mins by scintillation counting
How it was run: (§3)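 FAK and VEGF-R2 were each tested as recombinant kinase with poly(Glu,Tyr)4:1 substrate at 125 ng/50 µL and [33P]-ATP (about 5×10^5 cpm/well). Buffer was 60 mM HEPES-NaOH pH 7.5 with 3 mM MgCl2 and 3 mM MnCl2. Reactions ran 80 min at 30 °C and were quenched with 2% phosphoric acid and washed with 0.9% NaCl. Scintillation counts were normalised between no-enzyme and uninhibited controls.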
Target sequence in this assay (Q05397 2-1052 limits assumed): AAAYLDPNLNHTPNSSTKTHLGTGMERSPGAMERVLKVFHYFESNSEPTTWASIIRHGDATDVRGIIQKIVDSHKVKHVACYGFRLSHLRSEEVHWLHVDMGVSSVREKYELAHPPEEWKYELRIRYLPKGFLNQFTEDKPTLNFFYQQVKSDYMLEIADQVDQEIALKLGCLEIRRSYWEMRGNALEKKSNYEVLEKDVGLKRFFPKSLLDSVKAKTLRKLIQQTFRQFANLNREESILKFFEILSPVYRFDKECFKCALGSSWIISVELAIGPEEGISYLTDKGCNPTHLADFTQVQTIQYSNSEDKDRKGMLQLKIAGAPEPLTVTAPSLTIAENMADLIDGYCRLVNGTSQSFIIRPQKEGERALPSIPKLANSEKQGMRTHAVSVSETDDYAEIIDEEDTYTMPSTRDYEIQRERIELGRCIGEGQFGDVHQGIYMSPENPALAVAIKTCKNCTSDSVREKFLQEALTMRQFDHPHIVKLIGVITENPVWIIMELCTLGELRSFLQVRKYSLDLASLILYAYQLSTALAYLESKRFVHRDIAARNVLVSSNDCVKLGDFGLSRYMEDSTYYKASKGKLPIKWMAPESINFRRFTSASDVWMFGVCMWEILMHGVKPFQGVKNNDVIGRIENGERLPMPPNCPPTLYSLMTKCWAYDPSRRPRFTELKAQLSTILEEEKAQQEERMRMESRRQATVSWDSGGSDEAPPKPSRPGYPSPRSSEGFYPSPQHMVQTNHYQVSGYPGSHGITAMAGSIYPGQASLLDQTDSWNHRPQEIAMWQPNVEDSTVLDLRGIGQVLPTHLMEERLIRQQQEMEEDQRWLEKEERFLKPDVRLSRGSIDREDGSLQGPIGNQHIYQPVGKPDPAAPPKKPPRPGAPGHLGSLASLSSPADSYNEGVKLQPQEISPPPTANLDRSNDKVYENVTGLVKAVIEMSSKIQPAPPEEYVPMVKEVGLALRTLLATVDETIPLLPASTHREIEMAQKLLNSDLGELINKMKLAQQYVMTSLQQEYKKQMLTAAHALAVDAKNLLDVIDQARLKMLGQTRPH

[9] = biological target: T4, Vascular endothelial growth factor receptor 2; assay: Inhibition of recombinant VEGFR2 using poly(Glu,Tyr)4 as substrate assessed as inhibition of [33P]Phosphate incorporation into substrate at <10 uM after 80 mins by scintillation counting; how it was run: as §3
[10] = biological target: T5, Serine/threonine-protein kinase PLK1; assay: Inhibition of recombinant PLK1 using RBERCHKtide as substrate assessed as inhibition of [33P]Phosphate incorporation into substrate at <10 uM after 80 mins by scintillation counting; how it was run: as §2
[11] = biological target: T6, NUAK family SNF1-like kinase 1 (Homo sapiens) (UniProt O60285); assay: Inhibition of recombinant ARK5 at <10 uM by radiometric kinase assay
T6 sequence (whole entry): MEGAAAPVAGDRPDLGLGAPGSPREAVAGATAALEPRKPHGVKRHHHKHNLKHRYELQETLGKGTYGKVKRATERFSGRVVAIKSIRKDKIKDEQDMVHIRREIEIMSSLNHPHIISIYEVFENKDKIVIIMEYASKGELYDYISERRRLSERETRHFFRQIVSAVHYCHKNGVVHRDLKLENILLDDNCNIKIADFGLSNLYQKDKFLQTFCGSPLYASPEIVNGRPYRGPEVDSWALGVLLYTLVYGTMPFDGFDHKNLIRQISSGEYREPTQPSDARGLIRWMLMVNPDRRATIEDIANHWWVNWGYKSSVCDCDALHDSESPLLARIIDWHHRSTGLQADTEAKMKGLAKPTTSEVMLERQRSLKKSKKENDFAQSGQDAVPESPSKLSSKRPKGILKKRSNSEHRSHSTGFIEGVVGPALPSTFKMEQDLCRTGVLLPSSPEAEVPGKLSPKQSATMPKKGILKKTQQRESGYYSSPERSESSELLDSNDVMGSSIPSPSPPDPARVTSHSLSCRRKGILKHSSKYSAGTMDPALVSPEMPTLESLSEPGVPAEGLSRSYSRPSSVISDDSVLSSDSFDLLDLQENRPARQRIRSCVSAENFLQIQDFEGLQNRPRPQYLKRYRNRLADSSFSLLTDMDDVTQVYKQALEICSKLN
How it was run: (§4)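 Recombinant kinases were tested in a radiometric 33P-ATP assay in 60 mM HEPES-NaOH pH 7.5 with 3 mM MgCl2 and 3 mM MnCl2, with compound added in 10% DMSO. Incubation was 80 min at 30 °C, stopped with 2% phosphoric acid and washed. 33P incorporation was scintillation-counted, and activity was scaled between no-enzyme and no-inhibitor controls.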

[12] = biological target: Tyrosine-protein kinase receptor UFO (Homo sapiens) (UniProt P30530); assay: Inhibition of recombinant AXL at <10 uM by radiometric kinase assay; how it was run: as §4
[13] = biological target: Insulin-like growth factor 1 receptor (Homo sapiens) (UniProt P08069); assay: Inhibition of recombinant IGF1R at <10 uM by radiometric kinase assay; how it was run: as §4
Insulin-like growth factor 1 receptor (Homo sapiens), sequence (P08069 31-736 limits assumed): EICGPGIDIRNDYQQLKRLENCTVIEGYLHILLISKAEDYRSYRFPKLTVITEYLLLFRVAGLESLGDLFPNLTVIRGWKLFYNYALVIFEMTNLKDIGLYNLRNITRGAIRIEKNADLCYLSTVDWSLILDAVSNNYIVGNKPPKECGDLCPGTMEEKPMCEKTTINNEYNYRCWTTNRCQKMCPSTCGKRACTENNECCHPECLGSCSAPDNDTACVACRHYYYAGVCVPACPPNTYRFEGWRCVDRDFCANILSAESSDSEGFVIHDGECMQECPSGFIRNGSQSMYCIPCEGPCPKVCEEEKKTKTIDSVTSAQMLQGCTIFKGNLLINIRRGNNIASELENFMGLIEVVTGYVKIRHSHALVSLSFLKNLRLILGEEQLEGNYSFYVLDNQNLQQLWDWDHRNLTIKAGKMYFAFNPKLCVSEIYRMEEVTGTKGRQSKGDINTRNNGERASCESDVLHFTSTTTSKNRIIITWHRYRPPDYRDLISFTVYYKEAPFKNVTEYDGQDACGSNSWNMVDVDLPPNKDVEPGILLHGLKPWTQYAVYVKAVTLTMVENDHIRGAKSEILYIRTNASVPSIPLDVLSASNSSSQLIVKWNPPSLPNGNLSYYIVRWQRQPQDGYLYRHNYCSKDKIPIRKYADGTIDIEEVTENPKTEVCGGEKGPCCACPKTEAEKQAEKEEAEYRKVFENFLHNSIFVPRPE
Insulin-like growth factor 1 receptor (Homo sapiens), sequence (P08069 741-1367 limits assumed): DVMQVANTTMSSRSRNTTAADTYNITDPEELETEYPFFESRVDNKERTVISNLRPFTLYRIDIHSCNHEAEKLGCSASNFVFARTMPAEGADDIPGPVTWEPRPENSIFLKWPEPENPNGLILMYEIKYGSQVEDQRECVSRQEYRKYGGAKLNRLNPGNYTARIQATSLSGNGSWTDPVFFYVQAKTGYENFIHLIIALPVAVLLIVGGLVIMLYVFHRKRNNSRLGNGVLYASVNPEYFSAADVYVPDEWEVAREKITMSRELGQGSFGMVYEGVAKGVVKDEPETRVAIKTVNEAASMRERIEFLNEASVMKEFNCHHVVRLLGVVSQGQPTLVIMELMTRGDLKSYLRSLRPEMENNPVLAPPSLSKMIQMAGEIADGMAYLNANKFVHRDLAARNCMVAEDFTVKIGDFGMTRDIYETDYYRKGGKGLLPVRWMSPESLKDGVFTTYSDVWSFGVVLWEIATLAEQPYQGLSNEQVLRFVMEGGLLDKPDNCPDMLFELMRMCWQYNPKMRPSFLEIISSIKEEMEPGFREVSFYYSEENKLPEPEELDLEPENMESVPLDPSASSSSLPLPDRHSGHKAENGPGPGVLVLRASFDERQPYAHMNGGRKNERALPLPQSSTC

[14] = biological target: Hepatocyte growth factor receptor (Homo sapiens) (UniProt P08581); assay: Inhibition of recombinant MET at <10 uM by radiometric kinase assay; how it was run: as §4
[15] = biological target: Serine/threonine-protein kinase N1 (Homo sapiens) (UniProt Q16512); assay: Inhibition of recombinant PRK1 at <10 uM by radiometric kinase assay; how it was run: as §4
[16] = biological target: Proto-oncogene tyrosine-protein kinase Src (Homo sapiens) (UniProt P12931); assay: Inhibition of recombinant SRC at <10 uM by radiometric kinase assay; how it was run: as §4
Proto-oncogene tyrosine-protein kinase Src (Homo sapiens), sequence (P12931 2-536 limits assumed): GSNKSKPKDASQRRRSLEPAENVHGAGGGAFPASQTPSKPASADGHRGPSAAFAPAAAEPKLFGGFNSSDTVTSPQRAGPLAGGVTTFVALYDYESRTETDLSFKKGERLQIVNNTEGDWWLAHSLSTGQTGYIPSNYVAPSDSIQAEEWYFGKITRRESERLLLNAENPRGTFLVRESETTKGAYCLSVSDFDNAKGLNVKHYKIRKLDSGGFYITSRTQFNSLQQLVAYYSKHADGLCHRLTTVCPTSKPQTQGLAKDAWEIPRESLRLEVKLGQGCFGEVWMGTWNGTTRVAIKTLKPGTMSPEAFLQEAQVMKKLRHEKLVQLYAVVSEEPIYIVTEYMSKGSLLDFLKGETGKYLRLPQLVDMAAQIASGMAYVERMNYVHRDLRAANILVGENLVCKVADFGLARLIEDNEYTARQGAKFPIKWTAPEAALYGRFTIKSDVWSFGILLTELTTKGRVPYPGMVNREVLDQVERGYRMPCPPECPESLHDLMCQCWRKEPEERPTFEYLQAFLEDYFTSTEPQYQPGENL

[17] = test system: SW-620; assay: Antiproliferative activity against human SW620 cells after 48 hrs by SRB assay; type: functional; conditions: SW-620, 48 h
How it was run: (§5)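 Run in the NCI screen of about 60 human tumour cell lines. Cells were exposed to compound for 48 h at five concentrations from 10^-8 to 10^-4 M, then fixed and stained for protein with sulforhodamine B. Absorbance was read at 515 nm. Percent growth was calculated from time-zero, untreated-control and treated readings, and replicate experiments were averaged.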

[18] = test system: MDA-MB-435; assay: Antiproliferative activity against human MDA-MB-435 cells after 48 hrs by SRB assay; type: functional; conditions: MDA-MB-435, 48 h; how it was run: as §5
[19] = test system: OVCAR-3; assay: Antiproliferative activity against human OVCAR3 cells after 48 hrs by SRB assay; type: functional; conditions: OVCAR-3, 48 h; how it was run: as §5
[20] = test system: CAKI-1; assay: Antiproliferative activity against human CAKI-1 cells after 48 hrs by SRB assay; type: functional; conditions: CAKI-1, 48 h; how it was run: as §5
[21] = test system: MCF7; assay: Antiproliferative activity against human MCF7 cells after 48 hrs by SRB assay; type: functional; conditions: MCF7, 48 h; how it was run: as §5
[22] = test system: EKVX; assay: Antiproliferative activity against human EKVX cells after 48 hrs by SRB assay; type: functional; how it was run: as §5
[23] = test system: HT-29; assay: Antiproliferative activity against human HT-29 cells after 48 hrs by SRB assay; type: functional; conditions: HT-29, 48 h; how it was run: as §5
[24] = test system: SNB-19; assay: Antiproliferative activity against human SNB19 cells after 48 hrs by SRB assay; type: functional; conditions: SNB-19, 48 h; how it was run: as §5
[25] = test system: UACC-257; assay: Antiproliferative activity against human UACC257 cells after 48 hrs by SRB assay; type: functional; conditions: UACC-257, 48 h; how it was run: as §5
[26] = test system: TK-10; assay: Antiproliferative activity against human TK10 cells after 48 hrs by SRB assay; type: functional; conditions: TK-10, 48 h; how it was run: as §5

CCOc1ccc(Nc2nccc(-c3nc4ccccc4n3C)n2)cc1
IC50 [1]: > 100 µM
IC50 [2]: > 100 µM
IC50 [3]: > 100 µM
IC50 [4]: > 100 µM
IC50 [5]: > 100 µM
inhibition [6]: inactive
inhibition [7]: inactive
inhibition [8]: inactive
inhibition [9]: inactive
inhibition [10]: inactive
inhibition [11]: inactive
inhibition [12]: inactive
inhibition [13]: inactive
inhibition [14]: inactive
inhibition [15]: inactive
inhibition [16]: inactive

Cn1c(=O)c2ccc(-c3nc4ccccc4n3C)nc2n(C)c1=O
IC50 [3]: 92 µM
IC50 [4]: 85 µM
inhibition [6]: inactive
inhibition [8]: inactive
inhibition [9]: inactive
inhibition [10]: inactive
inhibition [11]: inactive
inhibition [12]: inactive
inhibition [13]: inactive
inhibition [14]: inactive
inhibition [15]: inactive
inhibition [16]: inactive

Cn1c(-c2ccnc(Nc3ccc(O)cc3)n2)nc2ccccc21
IC50 [1]: > 100 µM
IC50 [2]: 11.1 µM
IC50 [3]: 11.4 µM
IC50 [4]: 9.2 µM
IC50 [5]: 12 µM

COc1ccc(Nc2nccc(-c3nc4ccccc4n3C)n2)cc1
IC50 [1]: 75 µM
IC50 [2]: 62 µM
IC50 [3]: 27 µM
IC50 [4]: 44 µM
IC50 [5]: 15 µM
inhibition [6]: inactive
inhibition [7]: inactive
inhibition [8]: inactive
inhibition [9]: inactive
inhibition [10]: inactive
inhibition [11]: inactive
inhibition [12]: inactive
inhibition [13]: inactive
inhibition [14]: inactive
inhibition [15]: inactive
inhibition [16]: inactive

CCN(CC)CCNC(=O)c1c(C)[nH]c(/C=C2\C(=O)Nc3ccc(F)cc32)c1C [SUNITINIB]
GI50 [17]: 1300 nM
GI50 [18]: 2000 nM
GI50 [19]: 3.2 µM
GI50 [20]: 630 nM
GI50 [21]: 2000 nM
GI50 [22]: 7.9 µM
GI50 [23]: 1600 nM
GI50 [24]: 10 µM
GI50 [25]: 4 µM
GI50 [26]: 6.3 µM
